High-throughput results from PubChem.
Pf Dd2 growth = P. falciparum Dd2 growth inhibition | 2.3% of 94,000 active | AID 1159554 | SYBR Green, 72 h; active compounds read low | activity change, % at 10 µM; in the data active means activity change below about -80%
T cruzi growth = blocks T. cruzi growth in NIH3T3 culture; T. cruzi beta-gal in NIH3T3, GalScreen luminescence, 90 h; inhibition, % at 8.34 µM; 5.9% of 77,000 active;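 active means mean inhibition above about 93%, with at least 55% of replicates each passing it, limit read from the data, passing the limit was not always enough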
IDH1 mut inh = blocks human IDH1 R132H reductase activity; O75874; diaphorase/resazurin fluorescence, 60 min; inhibition, % at 10 µM; 0.18% of 70,000 active; in the data active means inhibition above about 34%
Target sequence (O75874 whole entry R132H): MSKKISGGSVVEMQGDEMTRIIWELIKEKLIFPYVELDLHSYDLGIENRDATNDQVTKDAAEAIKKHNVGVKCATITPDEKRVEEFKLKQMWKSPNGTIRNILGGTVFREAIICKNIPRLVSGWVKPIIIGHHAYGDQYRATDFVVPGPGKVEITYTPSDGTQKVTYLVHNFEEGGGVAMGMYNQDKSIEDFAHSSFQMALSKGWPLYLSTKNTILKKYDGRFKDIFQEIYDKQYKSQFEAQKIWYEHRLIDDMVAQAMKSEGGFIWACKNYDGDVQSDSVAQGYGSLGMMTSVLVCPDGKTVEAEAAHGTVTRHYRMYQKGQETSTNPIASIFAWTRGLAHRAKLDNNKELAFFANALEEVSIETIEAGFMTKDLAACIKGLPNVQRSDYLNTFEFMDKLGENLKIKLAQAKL
GASC1 inh = inhibitors of human demethylase GASC-1 KDM4C | 0.15% of 96,000 active | inhibition, % at 12.5 µM | Q9H3R0 | GST-KDM4C 2-372, H3K9me3 peptide, LANCE TR-FRET | AID 720574;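 active means mean replicate inhibition above about 25%, with at least 55% of replicates also reaching it, limit read from the data, passing the limit was not always enough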
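Test system – GST-tagged GASC-1 (JMJD2C) catalytic fragment, aa 2-372 · Medium – HEPES buffer, pH 7.5, plus ascorbate · Reagent – H3K9me3 peptide with Fe(II)/2OG · Compound – one test concentration per compound · Timing – 30 min reaction, 60 min detection, RT · Technique – TR-FRET with Eu antibody and ULight streptavidin, EDTA stop · Read-out basis – inhibition from TR-FRET ratio decrease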
Numbers stand for hits; i = inactive; nt = no result shown; ! = a repeat was not active. Rows were chosen to be rich in hits. Some 5.8% of all compounds tested hit in one or more screens of this group.

SMILES | Pf Dd2 growth | T cruzi growth | IDH1 mut inh | GASC1 inh
N#C[C@@H]1[C@@H](c2ccc(C#Cc3cccnc3)cc2)[C@@H](CO)N1C(=O)C1CC1 | i | i | nt | i
C/C=C/c1ccc2c(c1)[C@H]1[C@H](CCN1C(=O)c1cccc(F)c1)[C@H](CO)N2 | -92.8 | nt | nt | i
COc1ccc(NC(=O)N(C)C[C@@H]2OCCCC[C@H](C)Oc3ccc(NC(=O)c4ccccc4)cc3C(=O)N([C@@H](C)CO)C[C@@H]2C)cc1 | -84 | i | nt | i
C[C@@H]1CCCCO[C@H](CN(C)CC2CC2)[C@H](C)CN([C@@H](C)CO)C(=O)c2cc(NC(=O)Nc3ccc(C(F)(F)F)cc3)ccc2O1 | -80 | i | nt | i
COc1ccc(-c2nnc(SCC(N)=O)n2C)cc1OC | nt | nt | i | nt
CC(OC(=O)c1cccc(O)c1)C(=O)O (stereo unspecified) | nt | nt | i | nt
O=C(NCc1ccco1)c1ccc(NC(=O)c2ccco2)cc1 | nt | nt | i | nt
C[C@@H]1CCCCO[C@H](CN(C)CC2CC2)[C@H](C)CN([C@H](C)CO)C(=O)c2cc(NC(=O)Nc3ccc(C(F)(F)F)cc3)ccc2O1 | -82 | i | nt | i
O=C(CNS(=O)(=O)c1ccccc1)Nc1cccc(Cl)c1Cl | nt | nt | i | nt
C[C@@H]1CN([C@H](C)CO)C(=O)c2cc(NC(=O)Nc3ccc(F)cc3)ccc2O[C@@H](C)CCCCO[C@@H]1CN(C)C(=O)C1CCCCC1 | -92.1 | i | nt | i
C[C@H]1CN([C@@H](C)CO)S(=O)(=O)c2ccc(C#Cc3cccc(F)c3)cc2O[C@@H]1CN(C)C | i | i | 71.4 | 55.2
O=C(CN1C(=O)CNC1=O)Nc1cccc2ccccc12 | nt | nt | i | nt
O=C(Oc1ccc2ccccc2c1)c1ccccc1S(=O)(=O)c1ccccc1[N+](=O)[O-] | nt | nt | i | nt
COc1ccccc1NC(=O)N1CCCCN2[C@H](CO)[C@H](c3ccc(-c4ccc(C)cc4)cc3)[C@@H]2C1 | i | i | nt | i
C[C@@H]1CN([C@@H](C)CO)C(=O)c2cc(NS(=O)(=O)c3cccs3)ccc2O[C@@H](C)CCCCO[C@H]1CN(C)C(=O)Nc1cccc2ccccc12 | i | i | nt | i
Cc1nnc(SCC(=O)Nc2cccc(F)c2)s1 | nt | nt | i | nt
C[C@@H]1CN([C@H](C)CO)C(=O)c2cccc(NC(=O)c3cnccn3)c2O[C@H]1CN(C)Cc1ccc(C(=O)Nc2ccccc2N)cc1 | -91 | nt | nt | i
C[C@H](O)C#Cc1ccc2c(c1)O[C@H](CN(C)Cc1cccnc1)[C@H](C)CN([C@@H](C)CO)S2(=O)=O | i | nt | nt | nt
C[C@@H]1CN([C@@H](C)CO)C(=O)c2c(c3ccccc3n2C)-c2ccccc2CO[C@H]1CN(C)C(=O)Nc1ccccc1C(F)(F)F | -90 | nt | nt | i
Cc1ccc(N(CC(N)=O)S(C)(=O)=O)c(C)c1 | nt | nt | i | nt
Cc1ccc(S(=O)(=O)N(C)C[C@@H]2Oc3c(NC(=O)CCCCCC(=O)Nc4ccccc4N)cccc3C(=O)N([C@@H](C)CO)C[C@H]2C)cc1 | -88 | nt | i | i
C[C@H]1CN([C@@H](C)CO)C(=O)c2ccccc2-c2ccccc2CO[C@@H]1CN(C)Cc1ccc(C(F)(F)F)cc1 | i | nt | nt | i
C[C@@H]1CCCCO[C@H](CN(C)S(=O)(=O)c2cccs2)[C@@H](C)CN([C@@H](C)CO)C(=O)c2cc(NC(=O)Nc3ccc(C(F)(F)F)cc3)ccc2O1 | -86.9 | i | nt | i
COC(=O)c1sc(NC(=S)Nc2ccc(Cl)cn2)c(C(=O)OC)c1C | nt | nt | i | nt
CCOC(=O)c1c(NC(=O)Cn2cnc3sc(C)c(C)c3c2=O)sc(C)c1C | nt | nt | i | nt
SMILES | Pf Dd2 growth | T cruzi growth | IDH1 mut inh | GASC1 inh
COc1ccc2c3c([nH]c2c1)[C@H](CO)N(C(=O)Nc1ccc(F)cc1)CC31CCN(S(=O)(=O)c2ccccc2)CC1 | -88 | nt | nt | i
COc1ccc(S(=O)(=O)N(C)CC(=O)Nc2ccccc2F)cc1C | nt | nt | i | nt
COc1ccc2c3c(n(C)c2c1)[C@H](CO)N(C(=O)C1CCC1)CC31CCN(Cc2cccc(F)c2)CC1 | -84 | nt | nt | i
C[C@H](CO)N1C[C@H](C)[C@@H](CN(C)Cc2ccc(-c3ccccc3)cc2)Oc2ccc(NC(=O)Nc3ccc4c(c3)OCO4)cc2CC1=O | -82 | i | i | i
Cc1ccc(S(=O)(=O)N(C)C[C@H]2Oc3c(NC(=O)CCCCCC(=O)Nc4ccccc4N)cccc3C(=O)N([C@@H](C)CO)C[C@H]2C)cc1 | -91 | nt | i | i
COc1cccc(C#Cc2ccc([C@H]3[C@@H](CO)N(C(=O)C4CCCCC4)[C@H]3C#N)cc2)c1 | -94.8 | i | i | i
N#Cc1ccc(/C=N/NC(=O)CCCCCCC(=O)NO)cc1 | nt | nt | i | nt
